MrgX1 allo act: allosterically activates human MrgX1 receptor signaling. B-score at 10 µM. AID 588675. 310,000 tested, 0.63% active. MrgX1-HEK293, Fluo-4 calcium flux, FDSS; hits give high values;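 active = plate-corrected calcium response at least 3 library SD above typical, normal starting fluorescence, not activating the receptor alone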;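 also: compound read alongside a low EC10 to EC30 dose of BAM8-22 agonist; peak minus trough fluorescence over baseline measured at the second addition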
Target sequence (Q96LB2 whole entry, looked up): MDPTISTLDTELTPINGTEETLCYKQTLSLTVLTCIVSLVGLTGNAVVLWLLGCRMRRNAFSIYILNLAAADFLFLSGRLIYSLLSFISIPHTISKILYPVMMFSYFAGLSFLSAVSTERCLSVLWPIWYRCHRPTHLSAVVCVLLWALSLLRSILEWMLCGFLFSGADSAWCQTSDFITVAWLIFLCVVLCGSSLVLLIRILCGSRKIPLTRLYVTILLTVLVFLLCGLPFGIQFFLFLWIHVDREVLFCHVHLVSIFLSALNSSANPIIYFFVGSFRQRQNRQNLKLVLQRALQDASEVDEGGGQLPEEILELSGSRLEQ
MrgX1 antagonist: blocks BAM8-22 activation of human MrgX1 receptor. Q96LB2. MRGX1-HEK293 calcium flux, Fluo-4, BAM8-22 antagonism; hits give low values. B-score at 10 µM. 310,000 tested, 1.3% active. AID 588676;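 active = calcium-response B-score plate-corrected more than 3 library SD below zero, starting fluorescence within 5 deviations, no agonist response on first addition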;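 also: peak minus trough fluorescence over baseline after final BAM8-22 challenge near maximal dose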
MrgX1 agonist: agonists of human MrgX1 receptor; MrgX1-HEK293 cells, Fluo-4 calcium fluorescence, agonist mode; hits give high values; Q96LB2; AID 588627; 310,000 tested, 0.44% active; B-score at 10 µM;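 active = calcium response B-score plate-corrected fluorescence ratio at least 3 library SD, with starting fluorescence B-score inside 5 SD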
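Material – MrgX1-expressing HEK293 cells · Input – 15,000 cells seeded per well · Dosing – compound as first of three additions · Times – overnight seeding, then 1 h dark dye loading · Measured by – kinetic Fluo-4 NW fluorescence of intracellular calcium · Read-out – B-scored fluorescence response ratio · Benchmarks – positive and negative control wells on each plate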
RGS4 pot: potentiators or activators of RGS4 | HEK293 M3R/inducible RGS4, carbachol calcium flux Fluo4; hits give low values | B-score at 10 µM | 310,000 tested, 0.92% active;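 active = B-score of the integrated calcium signal more than 4 SD below the library mean, with starting fluorescence not abnormally high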;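 also: negative B-score means reduced calcium response which marks RGS4 activation or potentiation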
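Also added: carbachol at ECmax as muscarinic agonist stimulus; Assay system: HEK293 cells with stable M3R and inducible RGS4; Timing: overnight RGS4 induction, 30 min dye load 37 °C, 20 min compound RT; Measured by: Fluo4-AM (2 µM) calcium-flux fluorescence, kinetic read.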
RGS4 block: human RGS4 inhibition; P49798; HEK293 M3R/RGS4 inducible, Fluo-4 calcium flux; hits give high values; triggered by carbachol at its EC20; B-score at 10 µM; 310,000 tested, 0.45% active; AID 463165;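 active = B-score, a plate-corrected calcium signal, over three deviations above library mean, with baseline fluorescence within five deviations of library mean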;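 also: RGS4 expression induced by doxycycline in cells with stable M3 receptor; B-score is computed from the integrated fluorescence ratio over baseline after carbachol; higher B-score means a larger calcium signal and so more RGS4 inhibition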
Target sequence (P49798 whole entry, looked up): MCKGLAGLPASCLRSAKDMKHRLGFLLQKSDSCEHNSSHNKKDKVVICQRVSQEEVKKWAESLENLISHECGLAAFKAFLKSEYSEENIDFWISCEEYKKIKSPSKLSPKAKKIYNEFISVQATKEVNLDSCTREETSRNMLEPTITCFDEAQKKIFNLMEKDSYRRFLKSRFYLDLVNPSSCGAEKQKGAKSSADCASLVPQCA
MrgX1 ant reconf: human MrgX1 receptor antagonism, re-confirmation screen. shares compounds with MrgX1 antagonist. MrgX1-HEK293, BAM8-22 calcium flux, Fluo-4; hits give low values. remaining BAM8-22 calcium response % of control (hits give low values), % at 10 µM. 2,300 tested, 19% active. AID 602420;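 active = remaining agonist calcium response no higher than 100% minus 3 SD of agonist-only control wells, with starting fluorescence near control levels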;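 also: agonist BAM8-22 given at a near maximal EC90 to ECmax level; peak minus minimum fluorescence divided by baseline after agonist addition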
HEK293 Ca flux: activity in parental HEK293 cells lacking MrgX1; shares compounds with MrgX1 antagonist; Fluo-4 calcium fluorescence, FDSS; fluorescence ratio F(max-min)/F0 at 10 µM; 4,000 tested, 2% active; AID 624111;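 active = duplicate-averaged calcium fluorescence ratio at least three times the standard deviation of buffer wells, a nonspecific response in parental cells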
HEK293 Ca counter: counter-screen for MrgX1 allosteric activators: effect in parental HEK293 cells; shares compounds with MrgX1 antagonist; parental HEK293 calcium flux, Fluo-4 fluorescence ratio; hits give high values; fluorescence ratio F(max-min)/F0 at 10 µM; 4,000 tested, 0.4% active;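 active = calcium fluorescence ratio, averaged over duplicates, at least 3 SD of the buffer-well ratio, meaning a nonspecific response in receptor-free cells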;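 also: untransfected parental HEK293 lacking MrgX1 used as counterscreen for MrgX1 allosteric activators; fluorescence change taken during the second addition on a kinetic imager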
HEK293 Ca cntr2: MrgX1 activator counter-screen hit in parental HEK293 cells. 4,000 tested, 8.7% active. fluorescence ratio F(max-min)/F0 at 10 µM. Fluo-4 calcium fluorescence (FDSS); hits give high values. shares compounds with MrgX1 antagonist;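 active = calcium fluorescence ratio at least three times the spread of buffer wells, meaning a non-specific response in parental cells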
* = called active by the depositor. This is a sample that favours compounds with a hit; in the whole collection about 3.5% have one here.

What do the screens show for `CCN1CCN(C(=O)C2CCN(Cc3cc(Cl)ccc3O)CC2)CC1`?
MrgX1 allo act: inactive; MrgX1 antagonist: -7.7*; MrgX1 agonist: inactive; RGS4 pot: inactive; RGS4 block: inactive; MrgX1 ant reconf: inactive; HEK293 Ca flux: inactive; HEK293 Ca counter: inactive; HEK293 Ca cntr2: inactive

Results for Cc1oc2cc3oc(=O)c(CCC(=O)NC4CC4)c(C)c3cc2c1C ?
MrgX1 allo act: inactive; MrgX1 antagonist: inactive; MrgX1 agonist: inactive; RGS4 pot: inactive; RGS4 block: inactive

How did OCCCNc1cc(-c2ccnc(Nc3cccc(Cl)c3)n2)ccn1 do in these assays?
MrgX1 allo act: inactive; MrgX1 antagonist: -4.9*; MrgX1 agonist: inactive; RGS4 pot: inactive; RGS4 block: inactive; MrgX1 ant reconf: 60%*; HEK293 Ca flux: inactive; HEK293 Ca counter: inactive; HEK293 Ca cntr2: inactive

How did O=C(CN1C2=NCCCN2c2ccccc21)c1ccc([N+](=O)[O-])cc1 do in these assays?
MrgX1 allo act: inactive; MrgX1 antagonist: inactive; MrgX1 agonist: inactive; RGS4 pot: inactive; RGS4 block: inactive

How did CN1CCc2c(sc3nc(SCC(N)=O)n(-c4ccccc4)c(=O)c23)C1 do in these assays?
MrgX1 allo act: inactive; MrgX1 antagonist: inactive; MrgX1 agonist: inactive; RGS4 pot: inactive; RGS4 block: inactive

What do the screens show for `CC1CCCC(C)N1C(=O)CSCc1ccc(Cl)cc1` (stereo not drawn)?
MrgX1 allo act: inactive; MrgX1 antagonist: -4.7*; MrgX1 agonist: inactive; RGS4 pot: inactive; RGS4 block: inactive; MrgX1 ant reconf: inactive; HEK293 Ca flux: inactive; HEK293 Ca counter: inactive; HEK293 Ca cntr2: inactive

What do the screens show for `O=C(NCc1ccccc1)c1cccc(COc2cccc(Cl)c2)c1`?
MrgX1 allo act: inactive; MrgX1 antagonist: -4.6*; MrgX1 agonist: inactive; RGS4 pot: inactive; RGS4 block: inactive; MrgX1 ant reconf: inactive; HEK293 Ca flux: inactive; HEK293 Ca counter: inactive; HEK293 Ca cntr2: inactive

What do the screens show for `CC(=O)NCCc1nc2cc(NC(=O)COc3ccc(C)cc3)ccc2n1C`?
MrgX1 allo act: inactive; MrgX1 antagonist: -6.7*; MrgX1 agonist: inactive; RGS4 pot: inactive; RGS4 block: inactive; MrgX1 ant reconf: inactive; HEK293 Ca flux: inactive; HEK293 Ca counter: inactive; HEK293 Ca cntr2: inactive

How did CCc1c(C)nc(SCC(N)=O)c(C#N)c1C do in these assays?
MrgX1 allo act: inactive; MrgX1 antagonist: -5.7*; MrgX1 agonist: inactive; RGS4 pot: inactive; RGS4 block: inactive; MrgX1 ant reconf: inactive; HEK293 Ca flux: inactive; HEK293 Ca counter: inactive; HEK293 Ca cntr2: inactive

How did CCCOc1cc(CC(=O)NCc2ccco2)ccc1OC do in these assays?
MrgX1 allo act: inactive; MrgX1 antagonist: inactive; MrgX1 agonist: inactive; RGS4 pot: inactive; RGS4 block: inactive

Results for COc1ccc2[nH]c3c(c2c1)CCNC3C1CC=C(C)CC1 (stereo not drawn) ?
MrgX1 allo act: inactive; MrgX1 antagonist: -8.9*; MrgX1 agonist: inactive; RGS4 pot: inactive; RGS4 block: inactive; MrgX1 ant reconf: inactive; HEK293 Ca flux: inactive; HEK293 Ca counter: inactive; HEK293 Ca cntr2: inactive

Results for CC(C)c1cc2c(c(O)c1O)[C@@]13CCCC(C)(C)C1CC2OC3=O (stereo partly drawn) ?
MrgX1 allo act: inactive; MrgX1 antagonist: -4.5*; MrgX1 agonist: inactive; RGS4 pot: inactive; RGS4 block: inactive; MrgX1 ant reconf: 76%*; HEK293 Ca flux: inactive; HEK293 Ca counter: inactive; HEK293 Ca cntr2: inactive

Source: PubChem (Johns Hopkins Ion Channel Center)
